Active and inactive are the calls of the source. The calls are words filed in the database; no cut-off is given here.
Columns and labels:
[1] = Inhibitory activity against farnesyl transferase
LoVo = test: Antiproliferative activity against LoVo cell line; format: functional, cell-based; conditions: Homo sapiens
How it was run: (§1)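 Monolayers in RPMI-1640 with 10% FBS, seeded ~10% confluent and allowed 24 h recovery. Compounds in DMSO at varying concentrations for 24 h (37 °C, 5% CO2), then washout and 48 h further growth. Viability by sulforhodamine B; %T/C relative to vehicle-treated controls; 50% growth-inhibitory concentration taken from dose/effect curve.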

T47D = test: Antiproliferative activity against T47D cell line; format: functional, cell-based; conditions: Homo sapiens
How it was run: as §1

NIH3T3 = test: Antiproliferative activity against NIH3T3 cell line; format: functional, cell-based; conditions: Mus musculus
How it was run: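 NIH3T3 fibroblasts were grown in DMEM with 10% calf serum and seeded at ~10% confluency with 24 h attachment. A range of compound concentrations in DMSO was applied for 24 h at 37 °C in 5% CO2, then washed off, followed by 48 h further incubation. Growth by sulforhodamine B; %T/C versus vehicle; IC50 from dose/effect curve.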

MCF10 = test: Antiproliferative activity against MCF10 cell line; format: functional, cell-based; conditions: Homo sapiens
FRTL-5 = test: Antiproliferative activity against FRTL5 cell line; format: functional, cell-based; conditions: Rattus norvegicus
How it was run: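 FRTL-5 rat thyroid cells were grown in Coon's modified Ham F12 with 5% calf serum plus six hormones, including TSH 1 × 10^-10 M. Cells were seeded at ~10% confluency and attached for 24 h. Compounds in DMSO were applied for 24 h at 37 °C in 5% CO2, then washed out, followed by 48 h culture. SRB read-out, %T/C; IC50 from dose/effect curve; vehicle controls.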

MDA-MB-231 = test: Antiproliferative activity against MDA-MB-231 cell line; format: functional, cell-based; conditions: Homo sapiens
How it was run: as §1

MCF7 = test: Antiproliferative activity against MCF7 cell line; format: functional, cell-based; conditions: Homo sapiens
How it was run: as §1

With `CSCC[C@H](NC(=O)[C@H]1CC2CCCCC2N1C(=O)[C@@H](NC(=O)[C@@H](N)CS)C(C)C)C(=O)O` (stereo not given in full) the IC50 [1] was 1 µM, the Activity (LoVo) was “inactive” and the Activity (T47D) was “inactive”. For the same molecule, the Activity (NIH3T3) was “inactive”, the Activity (MCF10) was “inactive” and the Activity (FRTL-5) was “inactive”. For the same molecule, the Activity (MDA-MB-231) was “inactive” and the Activity (MCF7) was “inactive”.
`CSCC[C@H](NC(=O)[C@@H](Cc1cc(C)c(O)cc1C)NC(=O)[C@@H](NC(=O)[C@H](CS)NC=O)C(C)C)C(=O)O` gave an IC50 [1] of 10.2 µM.
With `CSCC[C@H](NC(=O)[C@H](Cc1ccc(C)cc1C)NC(=O)[C@@H](NC(=O)[C@@H](N)CS)C(C)C)C(=O)O` the IC50 [1] was 2.2 µM, the Activity (LoVo) was “inactive” and the Activity (T47D) was “inactive”. The Activity (NIH3T3) was “inactive”, the Activity (MCF10) was “inactive” and the Activity (FRTL-5) was “inactive”. The Activity (MDA-MB-231) was “inactive” and the Activity (MCF7) was “inactive”.
With `CSCC[C@H](NC(=O)[C@@H](Cc1ccc(O)c(C)c1C)NC(=O)[C@@H](NC(=O)[C@@H](N)CS)C(C)C)C(=O)O` the IC50 [1] was 4.3 µM, the Activity (LoVo) was “inactive” and the Activity (T47D) was “inactive”. The Activity (NIH3T3) was “inactive”, the Activity (MCF10) was “inactive” and the Activity (FRTL-5) was “inactive”. The Activity (MDA-MB-231) was “inactive” and the Activity (MCF7) was “inactive”.
With `CSCC[C@H](NC(=O)[C@H](Cc1ccc(O)c(C)c1C)NC(=O)[C@@H](NC(=O)[C@@H](N)CS)C(C)C)C(=O)O` the IC50 [1] was 0.1 µM, the Activity (LoVo) was “inactive” and the Activity (T47D) was “inactive”. The Activity (NIH3T3) was “inactive”, the Activity (MCF10) was “inactive” and the Activity (FRTL-5) was “inactive”. For the same molecule, the Activity (MDA-MB-231) was “inactive” and the Activity (MCF7) was “inactive”.
With `CSCC[C@H](NC(=O)[C@H](Cc1ccc(O)cc1C)NC(=O)[C@@H](NC(=O)[C@@H](N)CS)C(C)C)C(=O)O` the IC50 [1] was 4.3 µM, the Activity (LoVo) was “inactive” and the Activity (T47D) was “inactive”. For the same molecule, the Activity (NIH3T3) was “inactive”, the Activity (MCF10) was “inactive” and the Activity (FRTL-5) was “inactive”. For the same molecule, the Activity (MDA-MB-231) was “inactive” and the Activity (MCF7) was “inactive”.
In the case of `CSCC[C@H](NC(=O)[C@@H](Cc1ccc(C)cc1C)NC(=O)[C@@H](NC(=O)[C@@H](N)CS)C(C)C)C(=O)O`, the IC50 [1] is reported as 4.3 µM, the Activity (LoVo) is reported as “inactive” and the Activity (T47D) is reported as “inactive”. For the same molecule, the Activity (NIH3T3) was “inactive”, the Activity (MCF10) was “inactive” and the Activity (FRTL-5) was “inactive”. The Activity (MDA-MB-231) was “inactive” and the Activity (MCF7) was “inactive”.
For `COC(=O)[C@H](CCSC)NC(=O)[C@@H](Cc1ccc(O)c(C)c1C)NC(=O)[C@@H](NC(=O)[C@@H](N)CS)C(C)C`, the IC50 [1] was 70.5 µM, the Activity (LoVo) was “inactive” and the Activity (T47D) was “inactive”. For the same molecule, the Activity (NIH3T3) was “inactive”, the Activity (MCF10) was “inactive” and the Activity (FRTL-5) was “inactive”. The Activity (MDA-MB-231) was “inactive” and the Activity (MCF7) was “inactive”.
For `CSCC[C@H](NC(=O)[C@H](Cc1cc(C)c(O)cc1C)NC(=O)[C@@H](NC(=O)[C@@H](N)CS)C(C)C)C(=O)O`, the IC50 [1] was 2.5 µM, the Activity (LoVo) was “inactive” and the Activity (T47D) was “inactive”. The Activity (NIH3T3) was “inactive”, the Activity (MCF10) was “inactive” and the Activity (FRTL-5) was “inactive”. The Activity (MDA-MB-231) was “inactive” and the Activity (MCF7) was “inactive”.
Molecule `CSCC[C@H](NC(=O)[C@H](Cc1ccc(O)c(C)c1C)NC(=O)[C@@H](NC(=O)[C@H](CS)NC=O)C(C)C)C(=O)O` has an IC50 [1] of 10.3 µM, an IC50 (T47D) of 100 µM and an IC50 (MDA-MB-231) of 100 µM.
In the case of `CSCC[C@H](NC(=O)[C@@H](Cc1cc(C)c(O)cc1C)NC(=O)[C@@H](NC(=O)[C@@H](N)CS)C(C)C)C(=O)O`, the IC50 [1] is reported as 10.5 µM, the Activity (LoVo) is reported as “inactive” and the Activity (T47D) is reported as “inactive”. For the same molecule, the Activity (NIH3T3) was “inactive”, the Activity (MCF10) was “inactive” and the Activity (FRTL-5) was “inactive”. The Activity (MDA-MB-231) was “inactive” and the Activity (MCF7) was “inactive”.
`CSCC[C@H](NC(=O)[C@H](Cc1cc(C)c(O)cc1C)NC(=O)[C@@H](NC(=O)[C@H](CS)NC=O)C(C)C)C(=O)O` showed an IC50 [1] of 5.5 µM.
Molecule `COC(=O)[C@H](CCSC)NC(=O)[C@H](Cc1ccc(O)c(C)c1C)NC(=O)[C@@H](NC(=O)[C@@H](N)CS)C(C)C` has an IC50 [1] of 20.4 µM, an IC50 (LoVo) of 9.1 µM and an IC50 (T47D) of 90 µM. For the same molecule, the IC50 (MDA-MB-231) was 83 µM and the IC50 (MCF7) was 65 µM.
With `CSCC[C@H](NC(=O)[C@@H](Cc1ccc(O)cc1C)NC(=O)[C@@H](NC(=O)[C@@H](N)CS)C(C)C)C(=O)O` the IC50 [1] was 11.4 µM, the Activity (LoVo) was “inactive” and the Activity (T47D) was “inactive”. The Activity (NIH3T3) was “inactive”, the Activity (MCF10) was “inactive” and the Activity (FRTL-5) was “inactive”. The Activity (MDA-MB-231) was “inactive” and the Activity (MCF7) was “inactive”.

Source: ChEMBL document CHEMBL1138191, “Synthesis, pharmacological evaluation, and molecular modeling studies of novel peptidic CAAX analogues as farnesyl-protein-transferase inhibitors” (J Med Chem, 2006)
